# TRPC4 agonist = activators of mouse TRPC4 channel, primary screen, Fluo4 calcium, HEK293 TRPC4beta/mu-opioid cells; Fluo4 calcium fluorescence; stronger effect = higher value; B-score at 10 µM; 0.49% of 310,000 active; AID 2237, 2010;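 active = B-score above 5 SD of library B-scores, and initial fluorescence ratio not above library mean plus 5 SD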;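 note: positive B-score marks a calcium rise read as TRPC4 activation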
#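 Material: TRPC4beta and mu-opioid receptor HEK293 stable cells | Incubation: 45 min room-temperature Fluo4 loading, 110 s read | Detection: Kinetic Fluo4 calcium fluorescence | Measure: Integrated baseline-normalised fluorescence ratio, converted to per-well B score | Benchmarks: Low control buffer alone, high control maximal DAMGO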
# TRPC6 activator = mouse TRPC6 channel activators, primary screen, cell-based, HEK293, membrane potential dye. Short transient receptor potential channel 6 (Mus musculus), Q61143. HEK293-TRPC6 membrane potential dye fluorescence; stronger effect = higher value. B-score at 10 µM. 0.13% of 310,000 active. AID 2550, 2010;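 active = B-score of the integrated fluorescence ratio above library mean plus 3 SD, and starting fluorescence ratio within library mean plus 5 SD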;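 note: higher score means more depolarization so channel activation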
# Target sequence (Q61143 whole entry, looked up): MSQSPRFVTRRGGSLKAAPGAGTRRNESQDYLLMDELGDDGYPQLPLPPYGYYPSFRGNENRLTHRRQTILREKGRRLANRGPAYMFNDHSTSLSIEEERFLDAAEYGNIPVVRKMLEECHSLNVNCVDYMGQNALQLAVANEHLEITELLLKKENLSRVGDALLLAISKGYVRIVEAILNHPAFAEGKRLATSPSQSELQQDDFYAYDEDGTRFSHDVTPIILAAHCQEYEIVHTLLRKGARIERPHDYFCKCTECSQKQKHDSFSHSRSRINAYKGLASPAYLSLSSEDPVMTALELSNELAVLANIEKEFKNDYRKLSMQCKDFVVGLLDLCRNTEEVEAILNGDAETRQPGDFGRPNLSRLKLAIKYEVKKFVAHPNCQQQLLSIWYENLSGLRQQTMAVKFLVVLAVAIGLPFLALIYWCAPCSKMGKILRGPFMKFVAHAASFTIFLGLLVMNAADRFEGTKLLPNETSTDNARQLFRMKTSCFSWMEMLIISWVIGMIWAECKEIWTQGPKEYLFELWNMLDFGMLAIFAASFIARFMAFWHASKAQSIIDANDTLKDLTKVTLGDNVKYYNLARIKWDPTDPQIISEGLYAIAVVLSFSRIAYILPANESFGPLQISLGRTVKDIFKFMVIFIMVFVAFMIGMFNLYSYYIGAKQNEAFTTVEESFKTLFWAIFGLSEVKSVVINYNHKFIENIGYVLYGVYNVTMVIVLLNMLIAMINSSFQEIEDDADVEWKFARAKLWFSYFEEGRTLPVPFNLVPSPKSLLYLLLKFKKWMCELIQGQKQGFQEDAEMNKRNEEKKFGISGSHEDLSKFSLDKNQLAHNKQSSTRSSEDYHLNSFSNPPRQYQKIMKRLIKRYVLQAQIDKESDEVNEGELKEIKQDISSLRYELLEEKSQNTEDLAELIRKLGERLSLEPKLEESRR
# TRPC6 inh = mouse TRPC6 channel inhibitors, primary screen, cell-based, HEK293, membrane potential dye. Short transient receptor potential channel 6 (Mus musculus), Q61143. ACh-evoked depolarization; stronger effect = lower value. B-score at 10 µM. 1.1% of 310,000 active;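 active = B-score under library mean minus 3 SD, initial fluorescence not abnormally high, positive integrated signal ratio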;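 note: B-score derived from integrated fluorescence ratio over the kinetic read; more negative B-score means stronger inhibition of depolarization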
# Kir21 block = inhibitors of mouse Kir2.1 inward-rectifier potassium channel; HEK293-Kir2.1, FluxOR thallium flux fluorescence; stronger effect = lower value; Inward rectifier potassium channel 2 (Mus musculus), P35561; 0.85% of 310,000 active; B-score at 10 µM; AID 1672, 2009;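 active = fluorescence ratio B-score at or below minus 3 SD of library scores, with starting-brightness B-score within 2 SD, cut at about -4.2 in these data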;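 note: channel flux triggered by added potassium and thallium sulfate stimulus; B-score of peak minus minimum fluorescence over baseline after thallium stimulus; more negative B-score means stronger Kir2.1 block with less thallium influx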
# TRPC4 PAM = positive allosteric modulators of TRPC4, primary screen, cell-based, mouse TRPC4beta, HEK293 mu-opioid, Fluo-4 calcium | Short transient receptor potential channel 4 (Mus musculus), Q9QUQ5 | DAMGO EC20, Fluo-4 Ca2+ flux; stronger effect = higher value | B-score at 10 µM | 0.42% of 310,000 active;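 active = B-score of calcium response area above 5 SD of library B-scores, with initial fluorescence ratio within 5 SD of library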
# TRPC4 inh = inhibitors of mouse TRPC4 channel, primary screen, Fluo4 calcium, HEK293 TRPC4beta/mu-opioid cells; B-score at 10 µM; 0.39% of 300,000 active; DAMGO-evoked Fluo4 calcium flux; stronger effect = lower value; Short transient receptor potential channel 4 (Mus musculus), Q9QUQ5;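 active = B-score over 3 SD under the library average, no early fluorescence shift, positive overall ratio signal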
#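 test system = HEK293 cells with stable TRPC4beta plus mu-opioid receptor expression | detection = Fluo4 Ca2+ flux fluorescence | read-out = integrated fluorescence ratio relative to baseline, converted to per-well B score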
# A number is an active result; 0 = inactive; - = not tested or not shown. Compounds with a hit are over-represented: about 2.9% of the library has one in this group of screens.
SMILES,TRPC4 agonist,TRPC6 activator,TRPC6 inh,Kir21 block,TRPC4 PAM,TRPC4 inh
O=S(=O)(c1ccc2nc(COc3ccc(Cl)cc3Cl)[nH]c2c1)N1CCOCC1,0,0,0,0,0,0
CC1CC1C(=O)OCc1cc(=O)n2cc(Br)ccc2n1 (configuration not stated),0,0,0,0,0,0
Cc1ccc(S(=O)(=O)Cc2ccc(C(=O)N3CCN(c4cc(C)ccc4C)CC3)o2)cc1,0,0,0,0,0,0
O=C(COc1ccc(Cl)cc1Cl)Nc1ccc(-c2ccc(N3CCOCC3)nn2)cc1,0,0,0,0,0,0
O=C(NC1CCCN(Cc2ccc(Cl)cc2)C1)C1CCC1 (configuration not stated),136,0,0,0,0,0
O=C(Nc1ccccc1)C(Cl)C(=O)c1ccccc1 (configuration not stated),0,0,0,-8.3,0,0
CC1CCN(c2ccccc2NC(=O)c2cc([N+](=O)[O-])ccc2N2CCOCC2)CC1,0,0,0,0,0,0
CC(C)C[C@@H](CO)N1CCN(CC(C)C)CCC1=O,0,0,0,0,0,-
Cc1nn(-c2ccccc2)c(Cl)c1/C=N/Nc1ccc(S(=O)(=O)Nc2ccccc2C(=O)O)cc1[N+](=O)[O-],0,0,0,0,0,-6
CCOC(=O)c1cc2sccc2n1CCCN1C(=O)c2ccccc2C1=O,0,0,0,0,0,0
Cc1csc2c(N3CCN(C(=S)Nc4ccc(F)cc4F)CC3)ncnc12,124,0,0,0,0,0
Cc1cc(Cl)c(OCCOCCN2CCNCC2)c(Cl)c1,62,0,0,0,0,0
COc1cccc(C2c3c(oc4ccccc4c3=O)C(=O)N2c2ccccn2)c1 (configuration not stated),0,0,0,0,0,0
COC(=O)c1c(C)oc(C)c1S(=O)(=O)NCc1ccc(OC)cc1,0,0,0,0,0,0
O=C(O)CC(CC(=O)Nc1ccc2ccccc2n1)c1ccccc1 (configuration not stated),0,0,0,0,0,0
CCOC(=O)C1(CCCc2ccccc2)CCN(Cc2cnc(C)s2)CC1,74,0,0,0,0,0
CNS(=O)(=O)c1cccc(C(=O)OCC(=O)c2c(N)n(C)c(=O)n(C)c2=O)c1,0,0,0,0,0,0
Cc1nc(N2CCN(c3ccccn3)CC2)c2c(C)c(C(=O)N3CCN(c4ccccc4F)CC3)sc2n1,0,0,0,0,0,-9
CC(C)[C@@H]1CC[C@@H](C)c2c(-c3ccccc3)n[nH]c21,0,0,0,0,10,0
c1ccc(CNc2nc(-c3cccs3)nc3ccccc23)nc1,0,0,0,0,0,-6
Cc1ccc(-n2c(SCC(=O)Nc3cccc(S(=O)(=O)NC4=NCCCCC4)c3)nc3ccccc3c2=O)cc1,72,0,0,0,0,0
CC(=O)c1c(C)[nH]c(C2=NNC(=NC(C)(C)C)SC2)c1C,0,0,0,0,0,0
COc1ccc(C2Nc3ccccc3C(=O)N2Cc2ccco2)cc1COc1ccc(NC(C)=O)cc1 (configuration not stated),110,0,0,0,0,0
COc1cc(C=O)ccc1OCc1ccc(Cl)nc1,0,0,0,0,0,0
COc1ccc(C(=O)Nc2ccccc2N2CCN(C(=O)c3ccccc3)CC2)cc1Br,0,0,0,0,0,-6
SMILES,TRPC4 agonist,TRPC6 activator,TRPC6 inh,Kir21 block,TRPC4 PAM,TRPC4 inh
c1ccc(COc2ccc(CNCc3cccs3)cc2)cc1,0,0,0,-13.5,0,0
c1ccc(CSc2nnc(Cc3ccccc3)o2)cc1,0,0,0,0,0,0
COc1ccc(C(=O)N2CCNC(=O)C2CC(=O)Nc2cc(Cl)ccc2OC)cc1 (configuration not stated),0,0,0,0,0,0
COc1ccc(CCn2c(=O)[nH]c3cc(C(=O)N4CCN(c5ccccc5)CC4)ccc3c2=O)cc1OC,0,0,0,0,0,0
CCN(CC)CC(=O)Nc1ccc2c(c1)Nc1ccccc1CC2,0,0,0,-5.57,0,0
CCOC(=O)CS(=O)(=O)c1nc(-c2ccccc2)cc(C(F)(F)F)n1,0,0,0,-7.1,0,0
c1ccc(-c2nc(NCc3ccco3)c3ccccc3n2)nc1,0,0,0,0,0,-6
Cn1c(=O)c(C(=O)Nc2ccccc2S(N)(=O)=O)c(O)c2ccccc21,0,0,0,0,0,0
Cc1ccc(-n2nnnc2-c2ccccc2)cc1,0,0,0,0,0,0
Cc1cccc(OCCOCCN2CCNCC2)c1C,133,0,0,0,0,0
Cc1nn2c(NCc3ccccn3)cc(C(C)C)nc2c1-c1ccccc1,0,0,0,0,0,0
COc1ccccc1N1CCN(CC(O)COCCOc2ccc(Br)cc2)CC1 (configuration not stated),0,0,0,0,0,0
O=[N+]([O-])c1cccc(N(CC(O)CN2CCCC2)S(=O)(=O)c2ccccc2)c1 (configuration not stated),0,0,0,0,0,-8
COc1ccc(CCn2c(=S)[nH]c3cc(C(=O)N4CCOCC4)ccc3c2=O)cc1OC,0,0,0,0,20,0
CC1CCN(c2nc(Cl)nc(Nc3ccc([N+](=O)[O-])cc3)n2)CC1,0,0,0,0,47,0
CCc1ccc(C2C(C#N)=C(N)C(C#N)(C#N)C3=CCC(C(C)(C)C)CC32)cc1 (configuration not stated),0,0,0,-6.64,0,0
COc1ccccc1NS(=O)(=O)c1ccc(C(=O)NCC(c2ccccc2OC)N(C)C)cc1 (configuration not stated),0,0,0,0,0,0
COc1ccc(N(CC(=O)N/N=C/c2ccccc2F)S(=O)(=O)c2ccccc2)cc1,0,0,0,0,0,0
Nc1nnc(-c2cccc([N+](=O)[O-])c2)o1,0,0,0,0,0,0
COc1ccc(CN(CCC(c2ccccc2)C2CCOC(C)(C)C2)C(C)=O)cc1 (configuration not stated),0,0,0,0,0,0
Cc1oc(-c2ccc(Cl)cc2)nc1CS(=O)CC(=O)NCCCN1CC(C)CC(C)C1 (configuration not stated),54,0,0,0,0,0
O=C(O)CC(NCc1ccco1)C(=O)OCC1CCCO1 (configuration not stated),0,0,0,0,0,0
CC(=O)c1cccc(Nc2nc(-c3ccccc3)nc3ccccc23)c1,0,0,0,0,0,0

# Assay outcomes (PubChem)
